Key:
K562 = assay: Cytotoxicity against human imitinib-resistant K562 cells by MTT assay; type: functional, cell-based
Method in brief: (§1)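 Cells grown in RPMI 1640 with 1% glutamine, 1% penicillin/streptomycin and 10% fetal calf serum, then exposed to the sesquiterpenes. Viability was read by MTT. Bone marrow came from three healthy volunteers who gave informed consent. Camptothecin was the positive control for Raji.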

[1] = Cytotoxicity against mouse dasatinib-resistant DA1-3b cells carrying pCDNA3-p210BCR/ABL plasmid by MTT assay; type: functional, cell-based; method in brief: as §1
[2] = Cytotoxicity against human bone marrow cells by MTT assay; type: cell-based; details: Bone marrow cell; method in brief: as §1
Raji = assay: Cytotoxicity against human Raji cells by MTT assay; type: functional, cell-based; method in brief: as §1
[3] = Homo sapiens, K562, read-out: IC50
[4] = Mus musculus, DA1-3b, read-out: IC50

Row | Structure (SMILES) | IC50 (K562; [3]) [µM] | IC50 [1, 4] [µM] | IC50 (K562; k562) | IC50 ([1]; da1-3b) | IC50 [2] [µM] | IC50 (Raji) [µM]
1 | C/C=C(/C)C(=O)O[C@@H]1C/C=C(\C)CCCC(C)(C)[C@@H](OC(C)=O)/C=C\1C [LYCIFERIN B] | > 50 | 45 | – | – | – | –
2 | C=C1/C=C/C(C)(C)[C@H](OC(=O)c2ccc(O)c(OC)c2)CC/C(C)=C/CC1 [VANILLOYL FERVANOL] | – | – | Not Active | Not Active | – | –
3 | C/C1=C\[C@H](OC(=O)c2ccc(O)cc2)[C@H](C(C)C)CC/C(C)=C/CC1 | 25.3 | 24.7 | – | – | > 50 | 20.9
4 | C/C1=C/[C@H](O)C(C)(C)CCC/C(C)=C/C[C@H]1OC(=O)c1ccccc1 [LYCIFERIN C] | – | – | Not Active | Not Active | – | –
5 | COc1cc(C(=O)O[C@@H]2C/C=C(\C)CCCC(C)(C)[C@@H](OC(C)=O)/C=C\2C)ccc1O [LYCIFERIN E] | 41.5 | 20.1 | – | – | – | –
6 | COc1cc(C(=O)O[C@@H]2C/C=C(\C)CCCC(C)(C)[C@@H](O)/C=C\2C)ccc1O [JUNIFERIN] | > 50 | 29 | – | – | – | –
7 | CC(=O)O[C@H]1/C=C(/C)[C@H](OC(=O)c2ccc(O)cc2)C/C=C(\C)CCCC1(C)C [JUNIFERININ] | 33 | 18.6 | – | – | 30.7 | 13
8 | CC(=O)O[C@H]1/C=C(/C)[C@H](OC(=O)c2ccccc2)C/C=C(\C)CCCC1(C)C [LYCIFERIN D] | > 50 | 45 | – | – | – | –
9 | C/C=C(/C)C(=O)O[C@@H]1C/C=C(\C)CCCC(C)(C)[C@@H](O)/C=C\1C [LYCIFERIN A] | – | – | Not Active | Not Active | – | –
10 | C/C1=C/[C@H](O)C(C)(C)CCC/C(C)=C/C[C@H]1OC(=O)c1ccc(O)cc1 [JUNIFERDIN] | > 50 | 23.7 | – | – | – | –
11 | CC[C@@]1(O)C(=O)OCc2c1cc1n(c2=O)Cc2cc3ccccc3nc2-1 [CAMPTOTHECIN] | 0.002 | 0.03 | – | – | – | 1
12 | COc1cc(C(=O)O[C@H]2/C=C(\C)CC/C=C(\C)CC[C@H]2C(C)C)ccc1O | – | – | Not Active | Not Active | – | –
